# From PubChem BioAssay
# Activity calls are given as the source filed them.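 The calls were made as follows, unless noted: active = current rise at least 3 SD above the untreated control mean in each of two repeat wells; inactive = the rest.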
# Legend:
# [1] = nonspecific flux increase, KCNQ1-free cells – parental CHO cells, counter-screen for KCNQ1 potentiator project (AID 493006;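 active = duplicate-averaged activation above buffer control mean plus 5 SD of those controls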); conditions: parental CHO-K1 cells, FluxOR thallium flux, at 10 µM; stronger effect = higher value
# In short: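 Assay system: Untransfected host CHO-K1 cells with FluxOR thallium dye | Probe or stimulus: Potassium/thallium depolarization pulse | Schedule: Overnight 37 °C plating, 90 min RT dye, 20 min compound | Detection: Kinetic thallium-flux fluorescence | Read-out: Max-minus-min fluorescence over baseline, percent of buffer-to-R-L3 span | Benchmarks: Low control buffer, high control R-L3 activator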
# [2] = target: Potassium voltage-gated channel subfamily KQT member 1 (Homo sapiens) (UniProt P51787); test: enhancement of KCNQ1 channel thallium flux – FluxOR thallium flux, CHO cells, duplicates, confirmation (AID 493007;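 active = potentiation averaged over duplicate wells exceeding buffer-only control mean by more than 3 SD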;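 as to outcome: cells depolarized by a potassium plus thallium sulfate stimulus after compound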); conditions: KCNQ1 cell line, FluxOR thallium flux fluorescence, at 10 µM; stronger effect = higher value, % of reference activator effect, buffer zero
# Chain of Potassium voltage-gated channel subfamily KQT member 1 (Homo sapiens) (P51787 whole entry, looked up): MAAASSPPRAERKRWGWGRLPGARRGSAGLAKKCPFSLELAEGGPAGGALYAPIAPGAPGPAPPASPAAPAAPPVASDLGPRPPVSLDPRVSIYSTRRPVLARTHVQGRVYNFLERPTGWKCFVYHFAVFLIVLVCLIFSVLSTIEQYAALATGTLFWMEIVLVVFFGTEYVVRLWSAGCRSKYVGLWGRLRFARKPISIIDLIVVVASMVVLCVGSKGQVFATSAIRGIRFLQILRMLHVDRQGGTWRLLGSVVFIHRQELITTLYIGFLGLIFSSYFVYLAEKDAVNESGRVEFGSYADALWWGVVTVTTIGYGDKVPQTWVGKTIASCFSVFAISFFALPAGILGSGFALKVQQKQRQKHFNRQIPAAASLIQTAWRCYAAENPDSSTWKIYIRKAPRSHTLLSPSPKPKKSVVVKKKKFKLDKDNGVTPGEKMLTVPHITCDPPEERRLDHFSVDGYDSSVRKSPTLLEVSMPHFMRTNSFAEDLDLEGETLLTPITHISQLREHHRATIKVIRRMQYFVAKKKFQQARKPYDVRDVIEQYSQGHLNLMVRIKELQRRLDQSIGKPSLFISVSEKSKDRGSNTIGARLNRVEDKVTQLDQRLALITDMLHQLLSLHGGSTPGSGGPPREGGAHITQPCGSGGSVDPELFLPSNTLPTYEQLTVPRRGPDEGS
# In short: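 Material: KCNQ1-expressing CHO cell line; Incubation: FluxOR dye loading 90 min, compound exposure 20 min, room temperature; Detection: FluxOR Tl+ flux fluorescence, 10 s baseline plus 110 s recording; Read-out: percent activation between buffer and R-L3 responses; Control set: buffer-only wells as 0% and R-L3 activator as 100%; Replication: duplicate wells per compound.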
# [3] = target: Potassium voltage-gated channel subfamily KQT member 2 (Rattus norvegicus) (UniProt O88943); test: KCNQ2 thallium flux enhancement – KCNQ2-CHO-K1 cells, selectivity assay for KCNQ1 potentiator project (AID 493009;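 active = mean duplicate potentiation above the buffer control mean plus 5 SD of buffer wells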;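 also: assay conditions were tuned for KCNQ1 rather than KCNQ2 modulators; signal is max minus min fluorescence divided by baseline after thallium stimulus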); conditions: FluxOR thallium flux fluorescence, at 10 µM; stronger effect = higher value, scaled: buffer 0, activator control 100
# Chain of Potassium voltage-gated channel subfamily KQT member 2 (Rattus norvegicus) (O88943 whole entry, looked up): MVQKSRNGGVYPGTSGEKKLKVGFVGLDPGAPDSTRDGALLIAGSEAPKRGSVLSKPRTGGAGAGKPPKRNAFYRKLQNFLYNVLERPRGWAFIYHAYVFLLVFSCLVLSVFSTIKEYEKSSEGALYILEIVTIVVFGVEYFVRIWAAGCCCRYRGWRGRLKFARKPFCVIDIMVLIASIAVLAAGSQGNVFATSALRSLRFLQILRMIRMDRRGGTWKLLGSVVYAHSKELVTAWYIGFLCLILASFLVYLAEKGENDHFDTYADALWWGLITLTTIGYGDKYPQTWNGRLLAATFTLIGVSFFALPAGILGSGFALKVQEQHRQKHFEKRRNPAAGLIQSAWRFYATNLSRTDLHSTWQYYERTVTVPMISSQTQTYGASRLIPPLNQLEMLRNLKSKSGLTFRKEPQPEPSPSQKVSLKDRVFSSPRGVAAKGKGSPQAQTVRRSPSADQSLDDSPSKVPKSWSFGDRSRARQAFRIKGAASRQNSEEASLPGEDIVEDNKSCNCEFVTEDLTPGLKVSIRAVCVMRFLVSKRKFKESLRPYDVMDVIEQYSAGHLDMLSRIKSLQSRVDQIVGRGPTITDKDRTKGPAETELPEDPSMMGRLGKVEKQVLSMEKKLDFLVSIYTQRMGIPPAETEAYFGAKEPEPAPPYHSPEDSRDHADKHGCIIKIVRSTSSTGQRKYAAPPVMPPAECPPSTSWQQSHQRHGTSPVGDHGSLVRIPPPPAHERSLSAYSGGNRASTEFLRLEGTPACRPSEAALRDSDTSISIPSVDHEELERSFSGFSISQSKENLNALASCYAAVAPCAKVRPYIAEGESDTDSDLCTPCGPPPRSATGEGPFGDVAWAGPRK
# [4] = target: Potassium voltage-gated channel subfamily KQT member 1 (Homo sapiens) (UniProt P51787); test: KCNQ1 activators by electrophysiology – IonWorks patch clamp, KCNQ1-CHO cells, orthogonal assay for KCNQ1 potentiator project, confirmation (AID 493184); conditions: automated patch clamp current, at 10 µM; stronger effect = higher value;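 as to current potentiation: percent change of the same well's current before compound addition so 0% = no change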
# In short: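 assay system = KCNQ1-expressing CHO cells | medium = external bath solution at pH 7.4 | probe or stimulus = 2,000 ms depolarization, -90 to +40 mV | compound dosing = 10 µM final, single point | measured by = automated voltage clamp, amphotericin B perforated patch | measure = percent current increase versus pre-compound level | replication = duplicates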
Structure (SMILES),activation [1],potentiation [2],potentiation [3],outcome [4],outcome [1],outcome [2],outcome [3],current potentiation [4]
O=C(Nc1nc(=O)c2ccccc2s1)c1ccc(Cl)cc1,246% (active),85.5% (active),242% (active),inactive,–,–,–,–
O=C(N/N=C/c1ccccn1)c1cc(Br)ccc1O,147% (active),24% (active),182% (active),inactive,–,–,–,–
O=c1c2c3c(sc2[nH]c(=S)n1Cc1ccco1)CCC3,264% (active),108% (active),289% (active),inactive,–,–,–,–
O=C(Nc1ccncc1)c1ccc([N+](=O)[O-])cc1Cl,–,–,–,inactive,inactive,inactive,inactive,–
NC(=O)NC(=O)C[n+]1cccc(/C=N/O)c1,–,–,–,inactive,inactive,inactive,inactive,–
COc1ccc(CN(C)C(=O)c2ccc3ccccc3n2)cc1F,–,–,–,inactive,inactive,inactive,inactive,–
Cc1cc(OCC(=O)NNC(=O)c2cnccn2)cc(C)c1Cl,200% (active),22% (active),279% (active),inactive,–,–,–,–
O=C(CN1CCN(Cc2ccc(F)cc2Cl)C1=O)NCCc1ccccc1,–,–,–,inactive,inactive,inactive,inactive,–
O=c1c2cccnc2n(-c2ccccc2)n1Cc1ccc(Cl)cc1,–,–,–,inactive,inactive,inactive,inactive,–
CC(=O)Nc1ccc(/C=N/N2C(=O)NC(C)(c3ccc(OC(F)F)cc3)C2=O)cc1 (stereo not given),219% (active),100% (active),234% (active),inactive,–,–,–,–
O=C(Nc1ccc(Cl)cn1)c1cccc(S(=O)(=O)N2CCOCC2)c1,–,–,–,inactive,inactive,inactive,inactive,–
Fc1cccc2sc(Nc3nnc(-c4ccccc4)o3)nc12,531% (active),198% (active),481% (active),inactive,–,–,–,–
Nc1nc(-c2ccccc2)c(N=Nc2ccccc2Cl)s1,488% (active),168% (active),416% (active),inactive,–,–,–,–
CSc1nccc(-c2nn(-c3ccc(C)cc3)ccc2=O)n1,–,–,–,inactive,inactive,inactive,inactive,–
C=CCn1c(=S)[nH]c2scc(-c3cccs3)c2c1=O,620% (active),274% (active),554% (active),inactive,–,–,–,–
CC(C)n1c(=S)[nH]c2scc(-c3cccs3)c2c1=O,491% (active),200% (active),465% (active),inactive,–,–,–,–
COc1ccc(Nc2nc(-c3sc(C)nc3C)cs2)c(OC)c1,–,–,–,inactive,inactive,inactive,inactive,–
O=c1c(-c2ccc(Cl)cc2)[n+]([O-])c2ccccc2n1O,190% (active),–,184% (active),inactive,–,inactive,–,–
Cc1nnc(C)n1/N=C/c1cc(Br)cc(Br)c1O,145% (active),–,–,inactive,–,inactive,inactive,–
CCCCOC(=O)c1cc(C)nc2ccc(Br)cc12,306% (active),172% (active),320% (active),inactive,–,–,–,–

Structure (SMILES),activation [1],potentiation [2],potentiation [3],outcome [4],outcome [1],outcome [2],outcome [3],current potentiation [4]
COc1ccccc1OCCSc1nc2ccccc2n1CCC(=O)O,–,–,–,inactive,inactive,inactive,inactive,–
O=C(c1ccccc1[N+](=O)[O-])N1CCN(c2ccc(N3CCOCC3)nn2)CC1,–,–,–,inactive,inactive,inactive,inactive,–
COc1ccc(-c2nc(=S)c3ccc4ccccc4c3[nH]2)cc1,207% (active),83.5% (active),180% (active),inactive,–,–,–,–
N#Cc1ccc(-c2nc3ccc(Br)cc3c(=O)n2O)cc1,300% (active),120% (active),354% (active),inactive,–,–,–,–
CCOc1ccccc1C1c2[nH]c3ccccc3c2C[C@H]2C(=O)N(C3CC3)CC(=O)N12 (stereo not given in full),–,–,–,–,inactive,inactive,inactive,22.3% (active)
O=C(Nc1nnc(-c2ccc3c(c2)CCCC3)o1)c1c(F)cccc1F,148% (active),25% (active),182% (active),–,–,–,–,20.7% (active)
CCCCn1c(-c2csc3c2CCC(C)C3)n[nH]c1=S (stereo not given),145% (active),75.5% (active),150% (active),inactive,–,–,–,–
CC1CN(C(=S)NC(=O)c2ccc(Cl)cc2)CC(C)O1 (stereo not given),144% (active),24% (active),152% (active),inactive,–,–,–,–
COc1ccc(CN(C)CC(=O)Nc2ccc(Cl)cc2C(F)(F)F)c(OC)c1,–,37.5% (active),–,inactive,inactive,–,inactive,–
CCCSC(=S)c1c(C)[nH]n(-c2ccccc2)c1=O,352% (active),165% (active),432% (active),inactive,–,–,–,–
CCC1CCC2(CC1)NC(CO)(CO)CO2 (stereo not given),–,–,–,inactive,inactive,inactive,inactive,–
Cc1nnc(SCC(=O)N(Cc2ccccc2)C(C)C)n1-c1ccccc1,–,–,–,inactive,inactive,inactive,inactive,–
O=C(c1ccc(-c2ccccc2)cc1)N1CCCC1,188% (active),217% (active),233% (active),inactive,–,–,–,–
CCN(CC)S(=O)(=O)c1cc(OC)ccc1N=Nc1ccc(O)c2ncccc12,–,37.5% (active),148% (active),inactive,inactive,–,–,–
Cc1cccc2sc(N(CCCN(C)C)C(=O)CCS(=O)(=O)c3ccccc3)nc12,–,–,–,inactive,inactive,inactive,inactive,–
Oc1ccc(N=Nc2ccc3c(c2)OCCO3)c2cccnc12,261% (active),92.5% (active),384% (active),inactive,–,–,–,–
CCc1cc(-c2n[nH]c(C)c2-c2nc3ccccc3s2)c(O)cc1OCC(=O)NN,–,–,–,inactive,inactive,inactive,inactive,–
O=C(Nc1cccc(S(=O)(=O)NC2=NCCC2)c1)c1c(F)cccc1Cl,–,–,–,inactive,inactive,inactive,inactive,–
COc1ccc(C)cc1-n1c(C)cc(C=O)c1C,–,44% (active),153% (active),inactive,inactive,–,–,–
CCOC(=O)C1CCN(C(=O)COc2cc(C)c(Br)c(C)c2)CC1,–,–,–,inactive,inactive,inactive,inactive,–

Structure (SMILES),activation [1],potentiation [2],potentiation [3],outcome [4],outcome [1],outcome [2],outcome [3],current potentiation [4]
O=C(COC(=O)C1CCC(=O)N1)Nc1ccc(Oc2ccccc2)cc1 (stereo not given),–,–,–,inactive,inactive,inactive,inactive,–
CCOC(=O)/C(C)=N/NC(=O)c1ccc([N+](=O)[O-])cc1,328% (active),157% (active),349% (active),inactive,–,–,–,–
COC(=O)C1=NN(C(=O)c2ccc(Cl)cc2)C(O)(c2ccccc2)C1 (stereo not given),426% (active),150% (active),392% (active),inactive,–,–,–,–
O=C(NC(=S)Nc1ccccc1N1CCCC1)c1ccco1,174% (active),21.5% (active),174% (active),inactive,–,–,–,–
Cc1ccccc1-c1nc(Cc2ccc(Cl)cc2)no1,–,–,–,inactive,inactive,inactive,inactive,–
S=c1[nH]cnc2scc(-c3ccc(Cl)cc3)c12,158% (active),47% (active),191% (active),inactive,–,–,–,–
C=CCSc1nc2sc3c(c2c(=O)n1CC)CCc1ccccc1-3,160% (active),91% (active),192% (active),inactive,–,–,–,–
Cc1ccc(C)c(S(=O)(=O)NCC(=O)N2CCCC2)c1,–,–,–,inactive,inactive,inactive,inactive,–
Cc1cc(C)c2nc(NC(=O)c3cc(C)on3)sc2c1,174% (active),36% (active),166% (active),inactive,–,–,–,–
O=[N+]([O-])c1cc(C(F)(F)F)ccc1Oc1cccnc1[N+](=O)[O-],–,–,–,inactive,inactive,inactive,inactive,–
O=C(C1CCCCC1)N1CCCC(c2nc3c(nnn3Cc3ccccc3)c(=O)[nH]2)C1 (stereo not given),–,–,–,inactive,inactive,inactive,inactive,–
S=c1[nH]c(-c2ccccc2)cn1/N=C/c1cccc2ccccc12,174% (active),65.5% (active),184% (active),inactive,–,–,–,–
O=C(NC(=S)N1CCCc2ccccc21)c1ccc([N+](=O)[O-])cc1,202% (active),82% (active),247% (active),inactive,–,–,–,–
CCN(CC)C(=S)NC(=O)c1ccc(OC)c(Br)c1,209% (active),63.5% (active),209% (active),inactive,–,–,–,–
O=C(NC(=S)N(CC1CCC1)CC1CCCO1)c1cccc([N+](=O)[O-])c1 (stereo not given),224% (active),74.5% (active),216% (active),inactive,–,–,–,–
Cc1cccc(NC(=S)NC(=O)c2cc(-c3ccccc3)nc3ccccc23)c1,–,32% (active),–,inactive,inactive,–,inactive,–
COc1ccc(/C=C2/S/C(=N/N=C3\CC4CCC3(C)C4(C)C)NC2=O)cc1 (stereo not given),–,21% (active),186% (active),inactive,inactive,–,–,–
CC1=NN(C(=O)c2csc(C(C)C)c2)C(O)(C(F)(F)F)C1 (stereo not given),164% (active),61.5% (active),178% (active),inactive,–,–,–,–
Cc1ccc(C)c2sc(NC(=O)c3nc4ccccc4s3)nc12,–,18% (active),–,inactive,inactive,–,inactive,–
COc1ccccc1C(=O)NNC(=O)C(=O)NC(C)(C)C,185% (active),68% (active),246% (active),inactive,–,–,–,–
